Columns and labels:
Type in all cases: functional
SF-295 [1] = assay: Growth inhibition of human SF295 cells at 10^-5 M after 48 hrs by Sulforhodamine B assay relative to control; settings: SF-295, 48 h, read-out: GI
How it was run: (§1)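 Single-dose primary screen at 10⁻⁵ M across 49 lines. Cells were plated 24 h beforehand, with a TCA-fixed time-zero plate, then exposed 48 h at 37 °C, 5% CO2. Cells were fixed with cold TCA, stained with SRB and read at 515 nm. Percent growth was calculated against time-zero and untreated-control absorbances.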

NCI-H460 = assay: Growth inhibition of human NCI-H460 cells at 10^-5 M after 48 hrs by Sulforhodamine B assay relative to control; settings: NCI-H460, 48 h, read-out: GI; how it was run: as §1
MDA-MB-435 = assay: Growth inhibition of human MDA-MB-435 cells at 10^-5 M after 48 hrs by Sulforhodamine B assay relative to control; settings: MDA-MB-435, 48 h, read-out: GI
How it was run: (§2)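 Single-dose screen at 10⁻⁵ M. Cells are preincubated 24 h at 37 °C in 5% CO2, then exposed to the compound, diluted from a DMSO stock into medium with gentamicin, for 48 h. Adherent cells are fixed with cold TCA (final 10%) and suspension cells with TCA (final 16%). Cells are stained with 0.4% SRB in 1% acetic acid and bound dye is read at 515 nm. Percent growth inhibition is taken against control wells and time-zero plates.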

HCT-116 [2] = assay: Growth inhibition of human HCT116 cells at 10^-5 M after 48 hrs by Sulforhodamine B assay relative to control; settings: HCT-116, 48 h, read-out: GI; how it was run: as §2
RXF 393 = assay: Growth inhibition of human RXF393 cells at 10^-5 M after 48 hrs by Sulforhodamine B assay relative to control; settings: RXF 393, 48 h, read-out: GI; how it was run: as §1
CAKI-1 = assay: Growth inhibition of human CAKI-1 cells at 10^-5 M after 48 hrs by Sulforhodamine B assay relative to control; settings: CAKI-1, 48 h, read-out: GI; how it was run: as §2
PC-3 = assay: Growth inhibition of human PC3 cells at 10^-5 M after 48 hrs by Sulforhodamine B assay relative to control; settings: PC-3, 48 h, read-out: GI; how it was run: as §1
A549 [3] = assay: Growth inhibition of human A549/ATCC cells after 48 hrs by Sulforhodamine B assay; settings: A549, 48 h
How it was run: (§3)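 Five-concentration SRB assay using 10-fold or ½-log serial dilutions from a DMSO stock. Exposure is 48 h at 37 °C in 5% CO2 after 24 h preincubation. TCA fixation is followed by SRB staining and a reading at 515 nm. Percentage growth is computed from time-zero, control and treated absorbances. GI50 is the concentration where [(Ti−Tz)/(C−Tz)]×100 = 50, read from the plot against log concentration.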

HCT-116 [4] = assay: Growth inhibition of human HCT116 cells after 48 hrs by Sulforhodamine B assay; settings: HCT-116, 48 h; how it was run: as §3
SK-OV-3 = assay: Growth inhibition of human SKOV3 cells after 48 hrs by Sulforhodamine B assay; settings: SK-OV-3, 48 h
How it was run: (§4)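 Cells were preincubated 24 h at 37 °C, 5% CO2, and a time-zero plate was TCA-fixed. Five concentrations were made by serial dilution from a DMSO stock (400-fold the top concentration) and incubated 48 h. Adherent cells were fixed with 10% final TCA and suspension cells with 16%. Plates were stained with 0.4% SRB and read at 515 nm. GI50 is the concentration giving 50% reduction in net protein increase versus control.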

HT-29 = assay: Growth inhibition of human HT-29 cells after 48 hrs by Sulforhodamine B assay; settings: HT-29, 48 h; how it was run: as §3
IGROV-1 = assay: Growth inhibition of human IGROV1 cells after 48 hrs by Sulforhodamine B assay; settings: IGROV-1, 48 h; how it was run: as §3
UO-31 = assay: Growth inhibition of human UO31 cells after 48 hrs by Sulforhodamine B assay; settings: UO-31, 48 h
How it was run: (§5)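 Five-concentration stage in the […]-cell-line panel, using 10-fold or ½-log serial dilutions made from a DMSO stock (400-fold). Cells were preincubated 24 h at 37 °C, then drug-exposed 48 h. A time-zero plate was fixed with TCA at dosing, adherent cells were fixed with cold TCA (10% final), and protein was stained with SRB, absorbance 515 nm. GI50 was where [(Ti−Tz)/(C−Tz)]×100 = 50, from the percent growth vs log concentration plot, expressed as log10 GI50.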

786-0 = assay: Growth inhibition of human 786-0 cells after 48 hrs by Sulforhodamine B assay; settings: 786-0, 48 h; how it was run: as §3
[5] = Growth inhibition of human NCI-ADR-RES cells after 48 hrs by Sulforhodamine B assay; how it was run: as §4
OVCAR-4 = assay: Growth inhibition of human OVCAR4 cells after 48 hrs by Sulforhodamine B assay; settings: OVCAR-4, 48 h; how it was run: as §4
U-251 = assay: Growth inhibition of human U251 cells after 48 hrs by Sulforhodamine B assay; settings: U-251, 48 h; how it was run: as §5
SNB-75 = assay: Growth inhibition of human SNB75 cells after 48 hrs by Sulforhodamine B assay; settings: SNB-75, 48 h; how it was run: as §4
HOP-62 = assay: Growth inhibition of human HOP62 cells after 48 hrs by Sulforhodamine B assay; settings: HOP-62, 48 h; how it was run: as §3
T47D = assay: Growth inhibition of human T47D cells after 48 hrs by Sulforhodamine B assay; how it was run: as §4
SR [6] = assay: Growth inhibition of human SR cells after 48 hrs by Sulforhodamine B assay; how it was run: as §4
HOP-92 = assay: Growth inhibition of human HOP92 cells at 10^-5 M after 48 hrs by Sulforhodamine B assay relative to control; settings: HOP-92, 48 h, read-out: GI; how it was run: as §2
A549 [7] = assay: Growth inhibition of human A549/ATCC cells at 10^-5 M after 48 hrs by Sulforhodamine B assay relative to control; settings: A549, 48 h, read-out: GI; how it was run: as §2
SR [8] = assay: Growth inhibition of human SR cells at 10^-5 M after 48 hrs by Sulforhodamine B assay relative to control; settings: read-out: GI; how it was run: as §1
SF-295 [9] = assay: Growth inhibition of human SF295 cells after 48 hrs by Sulforhodamine B assay; settings: SF-295, 48 h; how it was run: as §4
SNB-19 = assay: Growth inhibition of human SNB19 cells after 48 hrs by Sulforhodamine B assay; settings: SNB-19, 48 h; how it was run: as §4
Malme-3M = assay: Growth inhibition of human MALME-3M cells after 48 hrs by Sulforhodamine B assay; how it was run: as §3

Structure (SMILES)	inhibition of growth at 10 µM (SF-295 [1]) [%]	inhibition of growth at 10 µM (NCI-H460) [%]	inhibition of growth at 10 µM (MDA-MB-435) [%]	inhibition of growth at 10 µM (HCT-116 [2]) [%]	inhibition of growth at 10 µM (CAKI-1) [%]	inhibition of growth at 10 µM (PC-3) [%]	GI50 (A549 [3]) [µM]	GI50 (HCT-116 [4]) [µM]	GI50 (SK-OV-3) [µM]	GI50 (HT-29) [µM]	GI50 (IGROV-1) [µM]	GI50 (UO-31) [µM]	GI50 (786-0) [µM]	GI50 [5] [µM]	GI50 (OVCAR-4) [µM]	GI50 (U-251) [µM]	GI50 (SNB-75) [µM]	GI50 (HOP-62) [µM]	GI50 (T47D) [µM]	inhibition of growth at 10 µM (A549 [7]) [%]	other results
COc1ccc(N2CCN(c3nc(-c4ccncc4)nc4sc5c(c34)CCCCCC5)CC2)cc1	11.5	5.35	4.86	23.3	28.8	44.5															inhibition of growth at 10 µM (RXF 393): 17.2%
COc1ccc(N2CCN(c3nc(-c4ccccn4)nc4sc5c(c34)CCCCCC5)CC2)cc1							3.24	3.24	> 100	5.01	5.37	3.31	8.51	4.79	8.51	4.27	26.3	11.5	6.31		GI50 (SR [6]): 3.16 µM
c1ccc(N2CCN(c3nc(-c4ccncc4)nc4sc5c(c34)CCCCCC5)CC2)cc1	6.51	-6.17	2.52	-3.45	8.66	5.9														-0.56	inhibition of growth at 10 µM (HOP-92): 33.3%; inhibition of growth at 10 µM (SR [8]): 5.99%; inhibition of growth at 10 µM (RXF 393): 0.87%
c1ccc(N2CCN(c3nc(-c4ccccn4)nc4sc5c(c34)CCCCCC5)CC2)cc1	54.8	46	34.2	80.5	45.9	54														68.2	inhibition of growth at 10 µM (HOP-92): 26.8%; inhibition of growth at 10 µM (RXF 393): 32.2%
CN1CCN(c2nc(-c3ccncc3)nc3sc4c(c23)CCCCCC4)CC1							11.5	5.13	12	4.79	8.13	1.58	4.79	8.13	12.6	9.33	1.38	6.46	13.5		GI50 (SR [6]): 2.82 µM
CN1CCN(c2nc(-c3ccccn3)nc3sc4c(c23)CCCCCC4)CC1	13.8	2.79	4.89	14.1	20	15.3														22.6	
c1cc(-c2nc(N3CCOCC3)c3c4c(sc3n2)CCCCCC4)ccn1	19.5	8.02	0.03	23.2	15.8	35.4														24.9	inhibition of growth at 10 µM (SR [8]): 24.1%
NNc1nc(-c2ccncc2)nc2sc3c(c12)CCCCCC3	6.22	-4.36	1.01	4.13	7.27	7.42														-1.81	inhibition of growth at 10 µM (SR [8]): 15.7%
c1ccc(-c2nc(N3CCOCC3)c3c4c(sc3n2)CCCCCC4)nc1							3.55	3.72	9.33	6.03	3.16	1.17	11.7	0.832	4.9		7.08	9.55	4.47		GI50 (SF-295 [9]): 3.39 µM; GI50 (SNB-19): 8.32 µM; GI50 (Malme-3M): 3.31 µM
Clc1nc(-c2ccncc2)nc2sc3c(c12)CCCCCC3		-2.59	3.14	2.69	-4.99	0.63														-3.56	inhibition of growth at 10 µM (SR [8]): 21.4%
NNc1nc(-c2ccccn2)nc2sc3c(c12)CCCCCC3							3.16	3.55	30.9	5.5	4.17	1.02	5.62	0.457	10.5	4.47	12.6	8.51	5.01		GI50 (SR [6]): 3.98 µM
O=c1[nH]c(-c2ccncc2)nc2sc3c(c12)CCCCCC3							> 100			> 100	> 100	> 100	> 100			> 100	2.69	> 100			GI50 (Malme-3M): > 100 µM; GI50 (SR [6]): > 100 µM
Clc1nc(-c2ccccn2)nc2sc3c(c12)CCCCCC3		9.1	8.64	15.5	165	7.81														0.18	inhibition of growth at 10 µM (SR [8]): 33.7%
O=c1[nH]c(-c2ccccn2)nc2sc3c(c12)CCCCCC3							2.57	1.38	> 100	7.76	3.98	5.89	5.62	0.955	5.89	2.14	85.1	6.31	5.5		GI50 (SR [6]): 0.871 µM

Source: ChEMBL document CHEMBL2375304, “Synthesis and anticancer activity of novel 2-pyridyl hexahyrocyclooctathieno[2,3-d]pyrimidine derivatives” (2013)
